Measured values from ChEMBL document CHEMBL1828568, “Novel imaging agents for β-amyloid plaque based on the N-benzoylindole core” (Bioorg Med Chem Lett, 2011).

Tests used:
[1] = Octanol-phosphate buffer partition coefficient, log D of the compound at pH 7.4; format: physicochemical
Outline: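 Radioiodinated tracer partitioned between n-octanol and PBS at pH 7.4; log D reported as mean ± SD.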

[2] = tested on: Blood; experiment: Biodistribution in Kunming mouse blood at 1 uCi, iv after 2 mins by gamma counting; format: ADME, organism-based; conditions: in vivo
Outline: (§1)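 125I-labeled tracer given intravenously to normal mice. Organs and blood were sampled at 2, 15, 30, 60, 120 and 240 min after injection. Uptake is expressed as % ID/g, averaged over 5 mice ± SD.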

[3] = tested on: Blood; experiment: Biodistribution in Kunming mouse blood at 1 uCi, iv after 15 mins by gamma counting; format: ADME, organism-based; conditions: in vivo, 0.25 h; outline: as §1
[4] = tested on: Blood; experiment: Biodistribution in Kunming mouse blood at 1 uCi, iv after 30 mins by gamma counting; format: ADME, organism-based; conditions: in vivo, 0.5 h; outline: as §1
[5] = tested on: Blood; experiment: Biodistribution in Kunming mouse blood at 1 uCi, iv after 60 mins by gamma counting; format: ADME, organism-based; conditions: in vivo, 1 h; outline: as §1
[6] = tested on: Blood; experiment: Biodistribution in Kunming mouse blood at 1 uCi, iv after 120 mins by gamma counting; format: ADME, organism-based; conditions: in vivo, 2 h; outline: as §1
[7] = tested on: Blood; experiment: Biodistribution in Kunming mouse blood at 1 uCi, iv after 240 mins by gamma counting; format: ADME, organism-based; conditions: in vivo, 4 h; outline: as §1
[8] = tested on: Brain; experiment: Biodistribution in Kunming mouse brain at 1 uCi, iv after 2 mins by gamma counting; format: ADME, organism-based; conditions: in vivo; outline: as §1
[9] = tested on: Brain; experiment: Biodistribution in Kunming mouse brain at 1 uCi, iv after 15 mins by gamma counting; format: ADME, organism-based; conditions: in vivo, 0.25 h; outline: as §1
[10] = tested on: Brain; experiment: Biodistribution in Kunming mouse brain at 1 uCi, iv after 30 mins by gamma counting; format: ADME, organism-based; conditions: in vivo, 0.5 h; outline: as §1
[11] = tested on: Brain; experiment: Biodistribution in Kunming mouse brain at 1 uCi, iv after 60 mins by gamma counting; format: ADME, organism-based; conditions: in vivo, 1 h; outline: as §1
[12] = tested on: Brain; experiment: Biodistribution in Kunming mouse brain at 1 uCi, iv after 120 mins by gamma counting; format: ADME, organism-based; conditions: in vivo, 2 h; outline: as §1
[13] = tested on: Brain; experiment: Biodistribution in Kunming mouse brain at 1 uCi, iv after 240 mins by gamma counting; format: ADME, organism-based; conditions: in vivo, 4 h; outline: as §1
[14] = tested on: Heart; experiment: Biodistribution in Kunming mouse heart at 1 uCi, iv after 2 mins by gamma counting; format: ADME, organism-based; conditions: in vivo; outline: as §1
[15] = tested on: Heart; experiment: Biodistribution in Kunming mouse heart at 1 uCi, iv after 15 mins by gamma counting; format: ADME, organism-based; conditions: in vivo, 0.25 h; outline: as §1
[16] = tested on: Heart; experiment: Biodistribution in Kunming mouse heart at 1 uCi, iv after 30 mins by gamma counting; format: ADME, organism-based; conditions: in vivo, 0.5 h; outline: as §1
[17] = tested on: Heart; experiment: Biodistribution in Kunming mouse heart at 1 uCi, iv after 60 mins by gamma counting; format: ADME, organism-based; conditions: in vivo, 1 h; outline: as §1
[18] = tested on: Heart; experiment: Biodistribution in Kunming mouse heart at 1 uCi, iv after 120 mins by gamma counting; format: ADME, organism-based; conditions: in vivo, 2 h; outline: as §1
[19] = tested on: Heart; experiment: Biodistribution in Kunming mouse heart at 1 uCi, iv after 240 mins by gamma counting; format: ADME, organism-based; conditions: in vivo, 4 h; outline: as §1
[20] = tested on: Liver; experiment: Biodistribution in Kunming mouse liver at 1 uCi, iv after 2 mins by gamma counting; format: ADME, organism-based; conditions: in vivo; outline: as §1
[21] = tested on: Liver; experiment: Biodistribution in Kunming mouse liver at 1 uCi, iv after 15 mins by gamma counting; format: ADME, organism-based; conditions: in vivo, 0.25 h; outline: as §1
[22] = tested on: Liver; experiment: Biodistribution in Kunming mouse liver at 1 uCi, iv after 30 mins by gamma counting; format: ADME, organism-based; conditions: in vivo, 0.5 h; outline: as §1
[23] = tested on: Liver; experiment: Biodistribution in Kunming mouse liver at 1 uCi, iv after 60 mins by gamma counting; format: ADME, organism-based; conditions: in vivo, 1 h; outline: as §1
[24] = tested on: Liver; experiment: Biodistribution in Kunming mouse liver at 1 uCi, iv after 120 mins by gamma counting; format: ADME, organism-based; conditions: in vivo, 2 h; outline: as §1
[25] = tested on: Liver; experiment: Biodistribution in Kunming mouse liver at 1 uCi, iv after 240 mins by gamma counting; format: ADME, organism-based; conditions: in vivo, 4 h; outline: as §1
[26] = tested on: Spleen; experiment: Biodistribution in Kunming mouse spleen at 1 uCi, iv after 2 mins by gamma counting; format: ADME, organism-based; conditions: in vivo; outline: as §1
[27] = tested on: Spleen; experiment: Biodistribution in Kunming mouse spleen at 1 uCi, iv after 15 mins by gamma counting; format: ADME, organism-based; conditions: in vivo, 0.25 h; outline: as §1
[28] = tested on: Spleen; experiment: Biodistribution in Kunming mouse spleen at 1 uCi, iv after 30 mins by gamma counting; format: ADME, organism-based; conditions: in vivo, 0.5 h; outline: as §1
[29] = tested on: Spleen; experiment: Biodistribution in Kunming mouse spleen at 1 uCi, iv after 60 mins by gamma counting; format: ADME, organism-based; conditions: in vivo, 1 h
Outline: (§2)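 Radioiodinated tracers given intravenously to normal mice; organs taken at 2, 15, 30, 60, 120 and 240 min after injection. Uptake expressed as % ID/g, mean ± SD of 5 mice; stomach values carry a table footnote.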

[30] = tested on: Spleen; experiment: Biodistribution in Kunming mouse spleen at 1 uCi, iv after 120 mins by gamma counting; format: ADME, organism-based; conditions: in vivo, 2 h; outline: as §1
[31] = tested on: Spleen; experiment: Biodistribution in Kunming mouse spleen at 1 uCi, iv after 240 mins by gamma counting; format: ADME, organism-based; conditions: in vivo, 4 h; outline: as §1
[32] = tested on: Lung; experiment: Biodistribution in Kunming mouse lung at 1 uCi, iv after 2 mins by gamma counting; format: ADME, organism-based; conditions: in vivo; outline: as §1
[33] = tested on: Lung; experiment: Biodistribution in Kunming mouse lung at 1 uCi, iv after 15 mins by gamma counting; format: ADME, organism-based; conditions: in vivo, 0.25 h; outline: as §1
[34] = tested on: Lung; experiment: Biodistribution in Kunming mouse lung at 1 uCi, iv after 30 mins by gamma counting; format: ADME, organism-based; conditions: in vivo, 0.5 h; outline: as §1
[35] = tested on: Lung; experiment: Biodistribution in Kunming mouse lung at 1 uCi, iv after 60 mins by gamma counting; format: ADME, organism-based; conditions: in vivo, 1 h; outline: as §1
[36] = tested on: Lung; experiment: Biodistribution in Kunming mouse lung at 1 uCi, iv after 120 mins by gamma counting; format: ADME, organism-based; conditions: in vivo, 2 h; outline: as §1
[37] = tested on: Lung; experiment: Biodistribution in Kunming mouse lung at 1 uCi, iv after 240 mins by gamma counting; format: ADME, organism-based; conditions: in vivo, 4 h; outline: as §1
[38] = tested on: Kidney; experiment: Biodistribution in Kunming mouse kidney at 1 uCi, iv after 2 mins by gamma counting; format: ADME, organism-based; conditions: in vivo; outline: as §1
[39] = tested on: Kidney; experiment: Biodistribution in Kunming mouse kidney at 1 uCi, iv after 15 mins by gamma counting; format: ADME, organism-based; conditions: in vivo, 0.25 h; outline: as §1
[40] = tested on: Kidney; experiment: Biodistribution in Kunming mouse kidney at 1 uCi, iv after 30 mins by gamma counting; format: ADME, organism-based; conditions: in vivo, 0.5 h; outline: as §1
[41] = tested on: Kidney; experiment: Biodistribution in Kunming mouse kidney at 1 uCi, iv after 60 mins by gamma counting; format: ADME, organism-based; conditions: in vivo, 1 h; outline: as §1
[42] = tested on: Kidney; experiment: Biodistribution in Kunming mouse kidney at 1 uCi, iv after 120 mins by gamma counting; format: ADME, organism-based; conditions: in vivo, 2 h; outline: as §1
[43] = tested on: Kidney; experiment: Biodistribution in Kunming mouse kidney at 1 uCi, iv after 240 mins by gamma counting; format: ADME, organism-based; conditions: in vivo, 4 h; outline: as §1
[44] = tested on: Stomach; experiment: Biodistribution in Kunming mouse stomach assessed per organ at 1 uCi, iv after 2 mins by gamma counting; format: ADME, organism-based; conditions: in vivo; outline: as §2
[45] = tested on: Stomach; experiment: Biodistribution in Kunming mouse stomach assessed per organ at 1 uCi, iv after 15 mins by gamma counting; format: ADME, organism-based; conditions: in vivo, 0.25 h; outline: as §2
[46] = tested on: Stomach; experiment: Biodistribution in Kunming mouse stomach assessed per organ at 1 uCi, iv after 30 mins by gamma counting; format: ADME, organism-based; conditions: in vivo, 0.5 h; outline: as §2
[47] = tested on: Stomach; experiment: Biodistribution in Kunming mouse stomach assessed per organ at 1 uCi, iv after 60 mins by gamma counting; format: ADME, organism-based; conditions: in vivo, 1 h; outline: as §2
[48] = tested on: Stomach; experiment: Biodistribution in Kunming mouse stomach assessed per organ at 1 uCi, iv after 120 mins by gamma counting; format: ADME, organism-based; conditions: in vivo, 2 h; outline: as §2
[49] = tested on: Stomach; experiment: Biodistribution in Kunming mouse stomach assessed per organ at 1 uCi, iv after 240 mins by gamma counting; format: ADME, organism-based; conditions: in vivo, 4 h; outline: as §2
[50] = tested on: Muscle tissue; experiment: Biodistribution in Kunming mouse muscle at 1 uCi, iv after 2 mins by gamma counting; format: ADME, organism-based; conditions: in vivo; outline: as §1
[51] = tested on: Muscle tissue; experiment: Biodistribution in Kunming mouse muscle at 1 uCi, iv after 15 mins by gamma counting; format: ADME, organism-based; conditions: in vivo, 0.25 h; outline: as §1
[52] = tested on: Muscle tissue; experiment: Biodistribution in Kunming mouse muscle at 1 uCi, iv after 30 mins by gamma counting; format: ADME, organism-based; conditions: in vivo, 0.5 h; outline: as §1
[53] = tested on: Muscle tissue; experiment: Biodistribution in Kunming mouse muscle at 1 uCi, iv after 60 mins by gamma counting; format: ADME, organism-based; conditions: in vivo, 1 h; outline: as §1
[54] = tested on: Muscle tissue; experiment: Biodistribution in Kunming mouse muscle at 1 uCi, iv after 120 mins by gamma counting; format: ADME, organism-based; conditions: in vivo, 2 h; outline: as §1
[55] = tested on: Muscle tissue; experiment: Biodistribution in Kunming mouse muscle at 1 uCi, iv after 240 mins by gamma counting; format: ADME, organism-based; conditions: in vivo, 4 h; outline: as §1

O=C(/C=C/c1ccccc1)n1ccc2cc([125I])ccc21
logD [1]: 2.53
Drug uptake [2]: 14.13 % ID/g
Drug uptake [3]: 3.91 % ID/g
Drug uptake [4]: 3.75 % ID/g
Drug uptake [5]: 2.88 % ID/g
Drug uptake [6]: 1.61 % ID/g
Drug uptake [7]: 1.07 % ID/g
Drug uptake [8]: 2 % ID/g
Drug uptake [9]: 1.98 % ID/g
Drug uptake [10]: 1.57 % ID/g
Drug uptake [11]: 0.77 % ID/g
Drug uptake [12]: 0.33 % ID/g
Drug uptake [13]: 0.17 % ID/g
Drug uptake [14]: 10.72 % ID/g
Drug uptake [15]: 2.9 % ID/g
Drug uptake [16]: 2.07 % ID/g
Drug uptake [17]: 1.53 % ID/g
Drug uptake [18]: 0.99 % ID/g
Drug uptake [19]: 0.61 % ID/g
Drug uptake [20]: 15.89 % ID/g
Drug uptake [21]: 7.73 % ID/g
Drug uptake [22]: 6.48 % ID/g
Drug uptake [23]: 4.09 % ID/g
Drug uptake [24]: 4.86 % ID/g
Drug uptake [25]: 2.23 % ID/g
Drug uptake [26]: 4.08 % ID/g
Drug uptake [27]: 2.44 % ID/g
Drug uptake [28]: 1.71 % ID/g
Drug uptake [29]: 1.85 % ID/g
Drug uptake [30]: 0.63 % ID/g
Drug uptake [31]: 0.59 % ID/g
Drug uptake [32]: 14.5 % ID/g
Drug uptake [33]: 6.73 % ID/g
Drug uptake [34]: 4.88 % ID/g
Drug uptake [35]: 2.66 % ID/g
Drug uptake [36]: 2.1 % ID/g
Drug uptake [37]: 1.27 % ID/g
Drug uptake [38]: 11.22 % ID/g
Drug uptake [39]: 9.68 % ID/g
Drug uptake [40]: 10.16 % ID/g
Drug uptake [41]: 6.14 % ID/g
Drug uptake [42]: 3.54 % ID/g
Drug uptake [43]: 2.22 % ID/g
Drug uptake [44]: 1.09 %ID
Drug uptake [45]: 1.52 %ID
Drug uptake [46]: 1.72 %ID
Drug uptake [47]: 2.08 %ID
Drug uptake [48]: 2.29 %ID
Drug uptake [49]: 1.3 %ID
Drug uptake [50]: 3.97 % ID/g
Drug uptake [51]: 2.47 % ID/g
Drug uptake [52]: 2.06 % ID/g
Drug uptake [53]: 1.06 % ID/g
Drug uptake [54]: 0.84 % ID/g
Drug uptake [55]: 0.19 % ID/g
